GRIN3A LBD mod: NR3A (human) ligand-binding domain modulation. hit rate 2.5% among 340,000. AID 1259313. Tm shift relative to glycine control, % at 25 µM. NR3A LBD differential scanning fluorimetry, Tm shift; 0% = protein alone, 100% = glycine-bound protein;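 active = melting temperature shift of at least 10% of the positive control shift, at one fixed dose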
FAS TE block: inhibitors of human fatty acid synthase thioesterase domain | hit rate 0.67% among 360,000 | recombinant FAS-TE, OMFH fluorogenic substrate, fluorescence endpoint | inhibition, % at 15 µM;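 active = compounds whose normalised, plate-corrected inhibition of enzyme fluorescence in the single-dose primary screen is 50% or more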;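 note: 0% = DMSO with enzyme and 100% = substrate without enzyme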
Arr AP2 block: human beta-arrestin and AP2 interaction inhibition; FITC-arrestin peptide / GST-AP2 beads, flow cytometry; AP2 beta2 appendage carries R879A mutation; inhibition, % at 10 µM; hit rate 0.31% among 340,000; AID 504490;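 active = inhibition above a set limit, near 3 SD of compounds lacking own fluorescence, cut at about 54% in these data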;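 note: plate controls were DMSO wells for no effect and 5 µM unlabelled arrestin peptide for full effect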
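System: GST-AP2 R879A glutathione beads | Also added: FITC-arrestin peptide, 50 nM | Times: 12 min plus 1 h, RT | Signal: Bead flow cytometry, FITC channel | Buffer or medium: PBS with 0.05% Tween 20 and 0.1% BSA | Read-out basis: Percent drop in bead-associated FITC signal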
SENP1 inh: inhibitors of human SENP1 SUMO protease catalytic domain; Q9P0U3; recombinant SENP1 catalytic domain, CyPet-SUMO1-YPet FRET cleavage; inhibition, % at 10 µM; hit rate 0.21% among 360,000; AID 624204;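 active = inhibition at least 30% at 10 µM, raw YFP signal under a set limit, fluorescence ratio 0.5 to 1.5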;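 note: 0% = enzyme with DMSO and 100% = no enzyme wells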
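Material: hSENP1 catalytic domain, recombinant; medium: Tris pH 8 with BME, BSA, NP40 and catalase; compound: single concentration of 10 µM compound, 0.5% DMSO final; technique: FRET read of cyan and yellow fluorescence; timing: 50 min enzyme reaction, room temperature, light-protected; reagent: SFCypet-SUMO1-SFYpet substrate at 25 nM; control set: no-enzyme low, enzyme-DMSO high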
Cardio protect: myocardial damage modulation in H9c2 cells | hit rate 0.63% among 360,000 | protection from H2O2 cell death, % at 20 µM | H9c2 cardiomyocytes, H2O2 injury protection, ATPLite, 2 h;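 active = compounds giving at least 50% protection of heart cells from peroxide-induced death in the single-dose screen, raw or plate-pattern-corrected value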;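 note: 0% = DMSO wells with peroxide and 100% = DMSO wells without peroxide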
hiPSC survival: hiPSC single-cell survival enhancement; ATPlite luminescence; 100% = ROCK inhibitor wells, 0% = DMSO; survival enhancement, % at 20 µM; hit rate 0.044% among 360,000; AID 602274; in the data active = survival enhancement above about 18%;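 note: cells exposed to compounds for 16 hours before the ATP read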
* marks the source's active call; other numbers are inactive results. Only some compounds are listed: those with a hit (about 4% of all), similar ones and a draw of the others.

How did COc1cc(NC(=O)c2ccc([N+](=O)[O-])o2)ccc1NC(=O)c1ccco1 do in these assays?
GRIN3A LBD mod: 9; FAS TE block: 4; Arr AP2 block: 39; SENP1 inh: 1; Cardio protect: -9; hiPSC survival: 0

Results for O=C(CN1C(=O)C2CC=CCC2C1=O)Nc1nc(-c2ccc(F)c(F)c2)cs1 (configuration not stated) ?
GRIN3A LBD mod: -7; FAS TE block: 13; Arr AP2 block: -6; SENP1 inh: 0; Cardio protect: 82*; hiPSC survival: -4

Results for COc1ccc(NC(=O)CC2C(=O)N(c3ccc(Cl)cc3)C(=S)N2CCc2ccncc2)cc1 (configuration not stated) ?
GRIN3A LBD mod: 10*; FAS TE block: 12; Arr AP2 block: 3; SENP1 inh: 1; Cardio protect: 15; hiPSC survival: 1

Results for COc1cc(/C=N/NC(=O)c2cnn3c(C)cc(-c4ccccc4)nc23)ccc1O ?
GRIN3A LBD mod: 3; FAS TE block: 3; Arr AP2 block: -2; SENP1 inh: -1; Cardio protect: 76*; hiPSC survival: 1

Results for CC(=O)Nc1sc(N/N=C/c2ccccc2)nc1-c1ccc(C)cc1 ?
GRIN3A LBD mod: 11*; FAS TE block: 4; Arr AP2 block: -8; SENP1 inh: -1; Cardio protect: 1; hiPSC survival: 0

What do the screens show for `O=C(N/N=C/c1cc([N+](=O)[O-])ccc1O)C(O)(c1ccccc1)c1ccccc1`?
GRIN3A LBD mod: 5; FAS TE block: 47; Arr AP2 block: 31; SENP1 inh: -12; Cardio protect: 61*; hiPSC survival: -1

Results for CCOc1ccc(CN(C)C(=O)c2cccc(S(=O)(=O)Nc3ccccc3OC)c2)cc1OC ?
FAS TE block: -8; SENP1 inh: 0; Cardio protect: -8; hiPSC survival: -2

How did COc1ccc2[nH]c(=O)c(CN(C3CCCCC3)C(c3nnnn3Cc3ccco3)C(C)C)cc2c1 (configuration not stated) do in these assays?
GRIN3A LBD mod: -2; FAS TE block: -3; Arr AP2 block: 34; SENP1 inh: -17; Cardio protect: 95*; hiPSC survival: -4

What do the screens show for `O=C1Nc2cnc(Cl)nc2Nc2ccccc21`?
FAS TE block: 3; SENP1 inh: -8; Cardio protect: 56*; hiPSC survival: 0

How did CC(=O)c1cccc(NC(=O)/C(=C\c2cccnc2)NC(=O)c2ccccc2)c1 do in these assays?
GRIN3A LBD mod: -1; FAS TE block: -5; Arr AP2 block: -5; SENP1 inh: -1; Cardio protect: 1; hiPSC survival: 0

What do the screens show for `Cc1cnc2cc(Cl)c(Cl)cc2n1`?
GRIN3A LBD mod: 579*; FAS TE block: 0; Arr AP2 block: -4; SENP1 inh: 3; Cardio protect: -8; hiPSC survival: 1

Results for CN1C(=O)[C@H]2[C@@H](c3ccc(C(F)(F)F)cc3)N[C@]3(CCCN(CC4CCCCC4)C3=O)[C@H]2C1=O ?
FAS TE block: 18; SENP1 inh: 1; Cardio protect: -14; hiPSC survival: -2

How did O=C(Nc1ccc(Cl)cc1)Nc1nnc(-c2ccncc2)s1 do in these assays?
GRIN3A LBD mod: 20*; FAS TE block: 1; Arr AP2 block: 6; SENP1 inh: -151; Cardio protect: -10; hiPSC survival: 3

Results for Cc1ccc(C(=O)Nn2c(O)c(C=C3N=c4ccccc4=N3)sc2=S)cc1 ?
GRIN3A LBD mod: 27*; FAS TE block: -4; Arr AP2 block: 4; SENP1 inh: -10; Cardio protect: -7; hiPSC survival: -1

What do the screens show for `O=C(O)CC1(O)C(=O)N(Cc2ccccc2)c2ccccc21` (configuration not stated)?
GRIN3A LBD mod: -2; FAS TE block: -7; Arr AP2 block: -2; SENP1 inh: 2; Cardio protect: -2; hiPSC survival: 1

What do the screens show for `CC1(C)CC2CC(C)(CN2C(=O)COC(=O)c2cccnc2Cl)C1` (configuration not stated)?
GRIN3A LBD mod: 0; FAS TE block: 2; Arr AP2 block: 4; SENP1 inh: -1; Cardio protect: 6; hiPSC survival: 0

Results for CC(=O)NC(c1ccccc1)c1nc(-c2ccc3ccccc3c2)cs1 (configuration not stated) ?
FAS TE block: 22; SENP1 inh: 0; Cardio protect: -5; hiPSC survival: -2

Results for COc1cc(NC(=O)Cc2ccccc2)c(C(=O)O)cc1OC ?
GRIN3A LBD mod: 2; FAS TE block: -7; Arr AP2 block: 6; SENP1 inh: 3; Cardio protect: 12; hiPSC survival: 3

Results for CCCCn1c(/N=C/c2c[nH]c3ccccc23)nc2ccccc21 ?
GRIN3A LBD mod: 23*; FAS TE block: 13; Arr AP2 block: -4; SENP1 inh: -9; Cardio protect: -17; hiPSC survival: 1

What do the screens show for `Cc1[nH]c(-c2ccccn2)nc(=S)c1Cl`?
GRIN3A LBD mod: -1; FAS TE block: -9; Arr AP2 block: 36; SENP1 inh: 0; Cardio protect: 59*; hiPSC survival: 2

How did CCC(C)n1c(SCC(=O)Nc2ccccc2C(F)(F)F)nc2ccsc2c1=O (configuration not stated) do in these assays?
GRIN3A LBD mod: 0; FAS TE block: 15; Arr AP2 block: 8; SENP1 inh: 3; Cardio protect: 3; hiPSC survival: 5

What do the screens show for `Nc1nonc1N/N=C/c1c(O)ccc2ccccc12`?
GRIN3A LBD mod: 25*; FAS TE block: 13; Arr AP2 block: 45; SENP1 inh: -22; Cardio protect: -13; hiPSC survival: 2

Results for Cc1cccc2c(CCNC(=O)c3ccc([N+](=O)[O-])cc3)c[nH]c12 ?
GRIN3A LBD mod: 18*; FAS TE block: 31; Arr AP2 block: 0; SENP1 inh: 0; Cardio protect: -3; hiPSC survival: -1

What do the screens show for `CC(=O)OC(C)(C)/C=C/C(=O)[C@](C)(O)C1[C@H](O)C[C@@]2(C)C3CC=C4C(C=C(O[C@@H]5O[C@H](CO)[C@@H](O)[C@H](O)[C@H]5O)C(=O)C4(C)C)[C@]3(C)C(=O)C[C@]12C` (some centres not stated)?
GRIN3A LBD mod: 16*; FAS TE block: -5; Arr AP2 block: -2; SENP1 inh: 0; Cardio protect: 8; hiPSC survival: -2

How did CN(C)c1ccc(-c2ccnc3c2CC(C)(C(=O)NCC2CC2)O3)cc1 (configuration not stated) do in these assays?
FAS TE block: -1; SENP1 inh: -1; Cardio protect: 4; hiPSC survival: -4

Results for CCC(C)(C)n1nnnc1C(c1cc2cc(C)ccc2[nH]c1=O)N1CCCC1 (configuration not stated) ?
GRIN3A LBD mod: -2; FAS TE block: -5; Arr AP2 block: 0; SENP1 inh: -14; Cardio protect: 9; hiPSC survival: -3

How did COc1cc(/C=N/n2nnnc2Nc2ccccc2)cc(OC)c1OC do in these assays?
GRIN3A LBD mod: -17; FAS TE block: 18; Arr AP2 block: 29; SENP1 inh: 2; Cardio protect: 85*; hiPSC survival: 5

Results for NC(=S)N/N=C/c1cccc(/C=N/NC(N)=S)c1 ?
GRIN3A LBD mod: 0; FAS TE block: -3; Arr AP2 block: 27; SENP1 inh: 0; Cardio protect: 11; hiPSC survival: 1

What do the screens show for `CCOC(=O)C1=CN(CC)CCC1=O`?
GRIN3A LBD mod: 4; FAS TE block: -8; Arr AP2 block: 35; SENP1 inh: 1; Cardio protect: 27; hiPSC survival: 1

Screening results: PubChem BioAssay, several laboratories
